Assay results gathered from unrelated publications.
Compare with care: the assays were run in different laboratories.
Target: Serine/threonine-protein kinase SBK1 (SBK1, Homo sapiens, UniProt Q52WX2)

Cc1cc(-n2nc(Cc3cc(F)cc(C(F)(F)F)c3)nc2C)ccc1C(N)=O
remaining binding (cell-free assay; competition with immobilised ligand; 1 µM): 98%

F[C@@H]1CCN(c2nccc(-c3cnn4ncccc34)n2)C1
remaining binding (binding; 1 µM): 100%

O=C(c1ccc(Nc2ncc(Cl)c(-c3ccc(Cl)s3)n2)cc1)N1CCC(N2CCCC2)CC1
remaining binding (binding; competition with immobilised ligand; 1 µM): 48%

c1cncc(-c2cccc(Nc3nccc(NC4CCCCC4)n3)c2)c1
remaining binding (binding; competition with immobilised ligand; 10 µM): 66%

CN(CCCC(F)(F)F)c1nccc(-c2cnn3ncccc23)n1
remaining binding (binding; 1 µM): 85%

CCOC(=O)c1cc2cc(-c3cc(C(=O)NCc4ccc(C(=O)O)cc4)nn3C)ccc2[nH]1
remaining binding (cell-free assay; competition with immobilised ligand; 0.1 µM): 90%

O=C(Nc1c[nH]nc1C(=O)NC1CCNCC1)c1cc(F)cc(F)c1
remaining binding (binding; competition with immobilised ligand; 1 µM): 100%

CNC(=O)[C@@H]1CC[C@@H](n2c(-c3ccc4cnccc4c3)nc3ccc(C(=O)NCc4cccc(C(N)=O)c4)cc32)C1
remaining binding (binding; competition with immobilised ligand; 1 µM): 100%

CN(C)CC#Cc1ccc(OCCCc2sc(N3CCc4cccc(C(=O)Nc5nc6ccccc6s5)c4C3)nc2C(=O)O)c(F)c1
remaining binding (cell-free assay; competition with immobilised ligand; 1 µM): 100%

Nc1ncc2c(n1)-c1c([nH]c3ccc(C#CC4CC4)cc13)CCCC2
remaining binding (binding; competition with immobilised ligand; 1 µM): 100%

O=C(c1ccc(Nc2ncc(Cl)c(-c3cc4ccccc4s3)n2)cc1)N1CCC(N2CCCC2)CC1
remaining binding (binding; competition with immobilised ligand; 1 µM): 52%

Cc1cnn2ncc(-c3ccnc(N(C)C)n3)c2c1
remaining binding (binding; 1 µM): 83%

C[C@H](c1cccc(C#N)c1)n1cc(Cl)cc(C(N)=O)c1=N
remaining binding (cell-free assay; competition with immobilised ligand; 1 µM): 83%

CC1CCCN1c1nccc(-c2cnn3ncccc23)n1 (stereo not shown)
remaining binding (binding; 1 µM): 100%

CO[C@@H](C)c1c(Nc2ccc([C@H](N(C)C(=O)C3CCS(=O)(=O)CC3)C(F)(F)F)cc2)cnc2cc(Cl)nn12
remaining binding (cell-free assay; competition with immobilised ligand; 1 µM): 100%

CN(c1nccc(-c2cnn3ncccc23)n1)C1CC1
remaining binding (binding; 1 µM): 100%

O=S(=O)(NC1CCC(c2cc(F)ccc2F)(S(=O)(=O)c2ccc(Cl)cc2)CC1)C(F)(F)F (stereo not shown)
remaining binding (cell-free assay; competition with immobilised ligand; 1 µM): 75%

CCN1CCN(Cc2ccc(C(=O)Nc3ccc(C)c(Oc4ccc5c(c4)CC(=O)N5)c3)cc2C(F)(F)F)CC1
remaining binding (binding; competition with immobilised ligand; 1 µM): 76%

C[C@@H]1CCN(c2nccc(-c3cnn4ncccc34)n2)C1
remaining binding (binding; 1 µM): 85%

O=C(NCc1ncc(C(F)(F)F)cc1Cl)c1ccc2c(c1)C1(CCS(=O)(=O)CC1)[C@H](C1CC1)N2S(=O)(=O)c1ccc(F)cc1
remaining binding (cell-free assay; competition with immobilised ligand; 1 µM): 97%

O=C(NCCCN1CCOCC1)c1ccc(Nc2ncc(Cl)c(-c3ccc(Cl)s3)n2)cc1
remaining binding (binding; competition with immobilised ligand; 1 µM): 52%

N[C@H]1CCN(c2nccc(-c3cnn4ncccc34)n2)C1
remaining binding (binding; 1 µM): 83%
